Measured values taken from ChEMBL document CHEMBL1221342, “Synthesis and in vitro antitumor activity of new 4,5-dihydropyrazole derivatives” (Bioorg Med Chem, 2010).

What was measured:
Type in all cases: functional
[1] = tested on: CCRF-CEM; assay: Growth inhibition of human CCRF-CEM cells after 48 hrs by SRB assay
How it was run: (§1)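 NCI 60-cell-line screen. Cells grown in RPMI1640 with 5% fetal calf serum and 2 mM L-glutamine, with inoculum density set by cell line. Preincubated 24 h, then given compound in DMSO at 10^-4 to 10^-8 M (five 10-fold steps) for 48 h continuous exposure. Growth measured by SRB protein assay. GI50, TGI and LC50 reported as –log molar.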

[2] = tested on: K562; assay: Growth inhibition of human K562 cells after 48 hrs by SRB assay; conditions: K562, 48 h; how it was run: as §1
[3] = tested on: MOLT-4; assay: Growth inhibition of human MOLT4 cells after 48 hrs by SRB assay; conditions: MOLT-4, 48 h; how it was run: as §1
[4] = Growth inhibition of human […] cells after 48 hrs by SRB assay; how it was run: as §1
[5] = tested on: SR; assay: Growth inhibition of human SR cells after 48 hrs by SRB assay; how it was run: as §1
[6] = tested on: HOP-62; assay: Growth inhibition of human HOP62 cells after 48 hrs by SRB assay; conditions: HOP-62, 48 h; how it was run: as §1
[7] = tested on: NCI-H322M; assay: Growth inhibition of human NCI-H322M cells after 48 hrs by SRB assay; how it was run: as §1
[8] = tested on: NCI-H522; assay: Growth inhibition of human NCI-H522 cells after 48 hrs by SRB assay; conditions: NCI-H522, 48 h; how it was run: as §1
[9] = tested on: COLO 205; assay: Growth inhibition of human COLO205 cells after 48 hrs by SRB assay; conditions: COLO 205, 48 h; how it was run: as §1
[10] = tested on: HCT-116; assay: Growth inhibition of human HCT116 cells after 48 hrs by SRB assay; conditions: HCT-116, 48 h; how it was run: as §1
[11] = tested on: HCT-15; assay: Growth inhibition of human HCT15 cells after 48 hrs by SRB assay; conditions: HCT-15, 48 h; how it was run: as §1
[12] = tested on: HT-29; assay: Growth inhibition of human HT-29 cells after 48 hrs by SRB assay; conditions: HT-29, 48 h; how it was run: as §1
[13] = tested on: SW-620; assay: Growth inhibition of human SW620 cells after 48 hrs by SRB assay; conditions: SW-620, 48 h; how it was run: as §1
[14] = tested on: SF-268; assay: Growth inhibition of human SF268 cells after 48 hrs by SRB assay; conditions: SF-268, 48 h; how it was run: as §1
[15] = tested on: SF-295; assay: Growth inhibition of human SF295 cells after 48 hrs by SRB assay; conditions: SF-295, 48 h; how it was run: as §1
[16] = tested on: SF-539; assay: Growth inhibition of human SF539 cells after 48 hrs by SRB assay; conditions: SF-539, 48 h; how it was run: as §1
[17] = tested on: SNB-75; assay: Growth inhibition of human SNB75 cells after 48 hrs by SRB assay; conditions: SNB-75, 48 h; how it was run: as §1
[18] = tested on: U-251; assay: Growth inhibition of human U251 cells after 48 hrs by SRB assay; conditions: U-251, 48 h; how it was run: as §1
[19] = tested on: Malme-3M; assay: Growth inhibition of human MALME-3M cells after 48 hrs by SRB assay; how it was run: as §1
[20] = tested on: M14; assay: Growth inhibition of human M14 cells after 48 hrs by SRB assay; conditions: M14, 48 h; how it was run: as §1
[21] = tested on: SK-MEL-2; assay: Growth inhibition of human SK-MEL-2 cells after 48 hrs by SRB assay; conditions: SK-MEL-2, 48 h; how it was run: as §1
[22] = tested on: MDA-MB-435; assay: Growth inhibition of human MDA-MB-435 cells after 48 hrs by SRB assay; conditions: MDA-MB-435, 48 h; how it was run: as §1
[23] = tested on: SK-MEL-28; assay: Growth inhibition of human SK-MEL-28 cells after 48 hrs by SRB assay; conditions: SK-MEL-28, 48 h; how it was run: as §1
[24] = tested on: SK-MEL-5; assay: Growth inhibition of human SK-MEL-5 cells after 48 hrs by SRB assay; conditions: SK-MEL-5, 48 h; how it was run: as §1
[25] = tested on: UACC-62; assay: Growth inhibition of human UACC62 cells after 48 hrs by SRB assay; conditions: UACC-62, 48 h; how it was run: as §1
[26] = tested on: OVCAR-4; assay: Growth inhibition of human OVCAR4 cells after 48 hrs by SRB assay; conditions: OVCAR-4, 48 h; how it was run: as §1
[27] = tested on: OVCAR-8; assay: Growth inhibition of human OVCAR8 cells after 48 hrs by SRB assay; conditions: OVCAR-8, 48 h; how it was run: as §1
[28] = tested on: SK-OV-3; assay: Growth inhibition of human SKOV3 cells after 48 hrs by SRB assay; conditions: SK-OV-3, 48 h; how it was run: as §1
[29] = tested on: CAKI-1; assay: Growth inhibition of human Caki1 cells after 48 hrs by SRB assay; conditions: CAKI-1, 48 h; how it was run: as §1
[30] = tested on: TK-10; assay: Growth inhibition of human TK10 cells after 48 hrs by SRB assay; conditions: TK-10, 48 h; how it was run: as §1
[31] = tested on: UO-31; assay: Growth inhibition of human UO31 cells after 48 hrs by SRB assay; conditions: UO-31, 48 h; how it was run: as §1
[32] = tested on: PC-3; assay: Growth inhibition of human PC3 cells after 48 hrs by SRB assay; conditions: PC-3, 48 h; how it was run: as §1
[33] = tested on: DU-145; assay: Growth inhibition of human DU145 cells after 48 hrs by SRB assay; conditions: DU-145, 48 h; how it was run: as §1
[34] = tested on: MCF7; assay: Growth inhibition of human MCF7 cells after 48 hrs by SRB assay; conditions: MCF7, 48 h; how it was run: as §1
[35] = tested on: BT-549; assay: Growth inhibition of human BT549 cells after 48 hrs by SRB assay; conditions: BT-549, 48 h; how it was run: as §1
[36] = tested on: T47D; assay: Growth inhibition of human T47D cells after 48 hrs by SRB assay; how it was run: as §1

COc1ccc(/C=C\c2cc(OC)c(OC)c(OC)c2)cc1O [COMBRETASTATIN A4]
GI50 [1]: 0.1 µM | TGI ([1]; read-out: pTGI (converted)): 5.01 µM | GI50 [2]: 0.0316 µM | TGI ([2]; read-out: pTGI (converted)): 2 µM | GI50 [3]: 0.1 µM | TGI ([3]; read-out: pTGI (converted)): 3.98 µM | GI50 [4]: 0.158 µM | TGI ([4]; read-out: pTGI (converted)): 6.31 µM | GI50 [5]: 0.126 µM | TGI ([5]; read-out: pTGI (converted)): 79.4 µM | GI50 [6]: 0.2 µM | TGI ([6]; read-out: pTGI (converted)): 2.51 µM | GI50 [7]: 0.0794 µM | TGI ([7]; read-out: pTGI (converted)): 79.4 µM | GI50 [8]: 0.0316 µM | TGI ([8]; read-out: pTGI (converted)): 3.98 µM | GI50 [9]: 2.51 µM | TGI ([9]; read-out: pTGI (converted)): 50.1 µM | GI50 [10]: 0.0316 µM | TGI ([10]; read-out: pTGI (converted)): 0.2 µM | GI50 [11]: 0.0316 µM | TGI ([11]; read-out: pTGI (converted)): 10 µM | GI50 [12]: 0.631 µM | TGI ([12]; read-out: pTGI (converted)): 6.31 µM | GI50 [13]: 0.0316 µM | TGI ([13]; read-out: pTGI (converted)): 79.4 µM | GI50 [14]: 0.126 µM | TGI ([14]; read-out: pTGI (converted)): 50.1 µM | GI50 [15]: 0.0631 µM | TGI ([15]; read-out: pTGI (converted)): 1.26 µM | GI50 [16]: 0.0398 µM | TGI ([16]; read-out: pTGI (converted)): 0.2 µM | GI50 [17]: 0.794 µM | TGI ([17]; read-out: pTGI (converted)): 25.1 µM | GI50 [18]: 0.0501 µM | TGI ([18]; read-out: pTGI (converted)): 12.6 µM | GI50 [19]: 0.501 µM | TGI ([19]; read-out: pTGI (converted)): 79.4 µM | GI50 [20]: 0.158 µM | TGI ([20]; read-out: pTGI (converted)): 0.251 µM | GI50 [21]: 7.94 µM | TGI ([21]; read-out: pTGI (converted)): 79.4 µM | GI50 [22]: 0.0316 µM | TGI ([22]; read-out: pTGI (converted)): 0.0794 µM | GI50 [23]: 3.16 µM | TGI ([23]; read-out: pTGI (converted)): 50.1 µM | GI50 [24]: 0.01 µM | TGI ([24]; read-out: pTGI (converted)): 0.01 µM | GI50 [25]: 0.01 µM | TGI ([25]; read-out: pTGI (converted)): 63.1 µM | GI50 [26]: 0.251 µM | TGI ([26]; read-out: pTGI (converted)): 79.4 µM | GI50 [27]: 0.0398 µM | TGI ([27]; read-out: pTGI (converted)): 39.8 µM | GI50 [28]: 31.6 µM | TGI ([28]; read-out: pTGI (converted)): > 100 µM | GI50 [29]: 0.0398 µM | TGI ([29]; read-out: pTGI (converted)): 15.8 µM | GI50 [30]: 0.631 µM | TGI ([30]; read-out: pTGI (converted)): 3.98 µM | GI50 [31]: 0.2 µM | TGI ([31]; read-out: pTGI (converted)): 50.1 µM | GI50 [32]: 0.0398 µM | TGI ([32]; read-out: pTGI (converted)): > 100 µM | GI50 [33]: 0.01 µM | TGI ([33]; read-out: pTGI (converted)): > 100 µM | GI50 [34]: 0.0398 µM | TGI ([34]; read-out: pTGI (converted)): 79.4 µM | GI50 [35]: 0.01 µM | TGI ([35]; read-out: pTGI (converted)): 2 µM | GI50 [36]: 50.1 µM | TGI ([36]; read-out: pTGI (converted)): > 100 µM
